Screening results (PubChem)
In the library only some 3.7% were active in any assay of this set; here they are far more common.
KCNK9 block: human KCNK9 channel inhibition; B-score at 10 µM; 1.2% of 310,000 active; Q9NPC2; HEK293 KCNK9, FluxOR thallium flux fluorescence; active compounds read low; AID 488922;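 active = ratio B-score over 3 SD below the library mean, with starting fluorescence within 5 SD of its mean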;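 note: negative B-score means less thallium flux so channel inhibition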
Kir21 inh: inhibitors of mouse Kir2.1 inward-rectifier potassium channel | P35561 | 0.85% of 310,000 active | B-score at 10 µM | HEK293-Kir2.1, FluxOR thallium flux fluorescence; active compounds read low;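 active = fluorescence ratio B-score at or below minus 3 SD of library scores, with starting-brightness B-score within 2 SD, cut at about -4.2 in these data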;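 note: channel flux triggered by added potassium and thallium sulfate stimulus; B-score of peak minus minimum fluorescence over baseline after thallium stimulus; more negative B-score means stronger Kir2.1 block with less thallium influx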
KCNK3 block: human KCNK3 channel inhibition, primary screen; CHO-KCNK3 thallium flux, FluxOR fluorescence; active compounds read low; B-score at 10 µM; 0.84% of 340,000 active;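 active = B-score under library mean minus 4 SD, starting fluorescence ratio at most library mean plus 5 SD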;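 note: more negative B-score means stronger inhibition of thallium flux through KCNK3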
Target sequence (O14649 whole entry, looked up): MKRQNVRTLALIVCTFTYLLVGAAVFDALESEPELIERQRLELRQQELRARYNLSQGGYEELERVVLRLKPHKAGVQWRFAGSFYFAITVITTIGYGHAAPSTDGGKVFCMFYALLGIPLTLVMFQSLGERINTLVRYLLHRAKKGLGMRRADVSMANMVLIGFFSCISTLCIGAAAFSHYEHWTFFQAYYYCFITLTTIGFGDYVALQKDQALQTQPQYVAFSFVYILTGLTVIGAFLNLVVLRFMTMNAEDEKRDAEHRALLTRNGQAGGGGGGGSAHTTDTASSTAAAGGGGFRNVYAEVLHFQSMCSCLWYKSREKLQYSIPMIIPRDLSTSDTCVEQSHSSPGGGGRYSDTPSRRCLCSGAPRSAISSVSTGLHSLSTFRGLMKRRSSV
KCNQ1 pot: potentiates or activates the human KCNQ1 potassium channel; P51787; CHO-K1 KCNQ1, thallium flux FluxOR fluorescence; active compounds read high; B-score at 10 µM; 0.35% of 310,000 active;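 active = fluorescence ratio B-score, a plate-corrected score, at least three library SD, with initial intensity B-score within 5 SD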
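assay system = KCNQ1-transfected CHO-K1 cells | medium = assay buffer with matched DMSO | probe or stimulus = depolarizing K+/Tl+ stimulus, K2SO4 and Tl2SO4 each 12.5 mM in 5x stock | dosing = single dose | incubation = dye 90 min, compound 20 min, room temperature | detection = kinetic FluxOR fluorescence, 10 s baseline plus 110 s post-stimulus | evaluation = ratio B score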
KCNQ1 inh: inhibitors of human KCNQ1 potassium channel; 1.3% of 310,000 active; AID 2642; B-score at 10 µM; CHO-K1 KCNQ1, FluxOR thallium flux fluorescence; active compounds read high;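 active = compounds whose thallium flux B-score, printed positive for inhibition, exceeds three library SD while starting fluorescence stays within three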;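 note: channel opened by potassium depolarization with thallium stimulus after 20 min compound exposure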
hERG rescue: shields human hERG channel from block by proarrhythmic agents | Q12809 | CHO-hERG, FluxOR thallium flux, dofetilide IC70 present | activation (rescue from dofetilide block), less the hit threshold, % at 10 µM | 0.51% of 310,000 active;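 active = activation above the mean of controls blocked by dofetilide plus 5 SD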;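 note: thallium influx through hERG after potassium depolarization seen as dye fluorescence rise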
KCNK9 block conf: confirmation of human KCNK9 potassium channel inhibitors; HEK293 KCNK9 cells, FluxOR thallium flux fluorescence; 43% of 4,900 active; inhibition, % at 10 µM; AID 492992; shares compounds with KCNK9 block;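 active = thallium signal inhibited by more than 5 SD of the compound-free buffer control wells, on both duplicate plates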;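 note: 0% = assay buffer control wells without compound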
Kir2-1 spec: tests whether KCNK9 modulators also affect mouse Kir2.1. inhibition, % at 10 µM. shares compounds with KCNK9 block. Kir2.1 cells, FluxOR thallium flux fluorescence. AID 492993. 4% of 4,900 active;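 active = thallium signal drop more than 5 SD beyond the mean of the no-compound control wells, seen in both duplicate plates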;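 note: signal is fluorescence rise after thallium addition divided by baseline fluorescence; plate controls were assay buffer only for no effect and full block by chlorpromazine control for full effect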
HEK293 Tl ctr: non-induced cell nonspecific activity of KCNK9 modulators; AID 492997; shares compounds with KCNK9 block; 40% of 4,900 active; non-induced KCNK9-HEK293, FluxOR thallium flux; inhibition, % at 10 µM;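 active = thallium signal drop beyond 5 SD of the untreated control mean, on both duplicate plates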;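 note: plate controls were buffer only IC0 wells for no effect and SID17386958 at its maximal inhibitory level for full effect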
An asterisk follows results filed as active.

Results for CC(NC(=O)c1cc(COc2ccccc2)on1)c1nccs1 (stereo unspecified) ?
KCNK9 block: inactive; Kir21 inh: 1.3; KCNK3 block: inactive; KCNQ1 pot: inactive; KCNQ1 inh: inactive; hERG rescue: -2

How did Cc1nc(NCc2ccccn2)c2c3c(sc2n1)CCCC3 do in these assays?
KCNK9 block: inactive; Kir21 inh: 8.5e-16; KCNK3 block: inactive; KCNQ1 pot: inactive; KCNQ1 inh: inactive; hERG rescue: -7; KCNK9 block conf: inactive; Kir2-1 spec: inactive; HEK293 Tl ctr: inactive

How did Cc1cccc(CN2CCC(CNC(=O)CCNC(=O)Cn3ccc4ccccc4c3=O)CC2)c1 do in these assays?
KCNK9 block: inactive; Kir21 inh: -1.3; KCNK3 block: inactive; KCNQ1 pot: inactive; KCNQ1 inh: inactive; hERG rescue: -15

How did CCc1ccccc1N(C)S(=O)(=O)c1ccc2[nH]cc(C(=O)N3CCc4ccccc43)c(=O)c2c1 do in these assays?
KCNK9 block: -9.3*; Kir21 inh: 0.28; KCNK3 block: inactive; KCNQ1 pot: inactive; KCNQ1 inh: inactive; hERG rescue: -12; KCNK9 block conf: inactive; Kir2-1 spec: inactive; HEK293 Tl ctr: 26%*

Results for CC(=O)Nc1ccc2oc(-c3ccccc3Br)nc2c1 ?
KCNK9 block: inactive; Kir21 inh: 0.13; KCNK3 block: inactive; KCNQ1 pot: inactive; KCNQ1 inh: inactive; hERG rescue: -6

What do the screens show for `Cc1cc(OCc2cc(C(=O)N3CCN(CC4CC4)CC3)no2)cc(C)c1Cl`?
KCNK9 block: inactive; Kir21 inh: -2; KCNK3 block: inactive; KCNQ1 pot: inactive; KCNQ1 inh: inactive; hERG rescue: -23

What do the screens show for `O=C(CCN1C(=O)c2cccc3cccc(c23)C1=O)NCc1ccco1`?
KCNK9 block: inactive; Kir21 inh: -2.3; KCNK3 block: inactive; KCNQ1 pot: inactive; KCNQ1 inh: inactive; hERG rescue: -9

Results for FC(F)(F)c1ccc(CSc2nccn2-c2ccccc2)cc1 ?
KCNK9 block: inactive; Kir21 inh: -4.6*; KCNK3 block: inactive; KCNQ1 pot: inactive; KCNQ1 inh: inactive; hERG rescue: -15; KCNK9 block conf: inactive; Kir2-1 spec: inactive; HEK293 Tl ctr: inactive

What do the screens show for `N/C(=N\OC(=O)c1cccc2ccccc12)c1ccc(Br)cc1`?
KCNK9 block: -8.3*; Kir21 inh: 0.11; KCNK3 block: inactive; KCNQ1 pot: inactive; KCNQ1 inh: inactive; hERG rescue: -4; KCNK9 block conf: 35%*; Kir2-1 spec: inactive; HEK293 Tl ctr: 28%*

Results for Cc1ccc(C(=O)CC(=O)c2ccccc2C)c(O)c1 ?
KCNK9 block: inactive; Kir21 inh: 0.16; KCNK3 block: inactive; KCNQ1 pot: inactive; KCNQ1 inh: inactive; hERG rescue: 2

Results for CCOC(=O)c1nc2sc3c(c2c(=O)n1C(C)C(=O)OCC)CCCC3 (stereo unspecified) ?
KCNK9 block: inactive; Kir21 inh: -0.1; KCNK3 block: inactive; KCNQ1 pot: inactive; KCNQ1 inh: inactive; hERG rescue: -19

What do the screens show for `COCCCN1C(=O)C(=O)/C(=C(/O)c2ccc(S(=O)(=O)N3CCOCC3)cc2)C1c1ccc(C(C)C)cc1` (stereo unspecified)?
KCNK9 block: inactive; Kir21 inh: 0.96; KCNK3 block: inactive; KCNQ1 pot: inactive; KCNQ1 inh: inactive; hERG rescue: -6

How did Cc1ccsc1/C=N/N1CCN(C2c3ccccc3-c3ccccc32)CC1 do in these assays?
KCNK9 block: inactive; Kir21 inh: -2.8; KCNK3 block: inactive; KCNQ1 pot: inactive; KCNQ1 inh: inactive; hERG rescue: -5; KCNK9 block conf: inactive; Kir2-1 spec: inactive; HEK293 Tl ctr: 27%*

Results for OC(COC(c1ccc(Cl)cc1)c1ccc(Cl)cc1)CN1CCN(c2ccccn2)CC1 (stereo unspecified) ?
KCNK9 block: inactive; Kir21 inh: 1.5; KCNK3 block: inactive; KCNQ1 pot: inactive; KCNQ1 inh: inactive; hERG rescue: -34; KCNK9 block conf: inactive; Kir2-1 spec: inactive; HEK293 Tl ctr: inactive

How did CC(C)OCCCn1c(=NC(=O)c2cccs2)c(C#N)cc2c(=O)n3ccccc3nc21 do in these assays?
KCNK9 block: -8.5*; Kir21 inh: 0.15; KCNK3 block: inactive; KCNQ1 pot: inactive; KCNQ1 inh: inactive; hERG rescue: -11; KCNK9 block conf: 26%*; Kir2-1 spec: inactive; HEK293 Tl ctr: 33%*

What do the screens show for `O=[N+]([O-])c1ccccc1CCc1cnc(Cl)s1`?
KCNK9 block: inactive; Kir21 inh: -0.05; KCNK3 block: inactive; KCNQ1 pot: inactive; KCNQ1 inh: inactive; hERG rescue: -7

What do the screens show for `COC(=O)c1ccc(N2CCOCC2)c(NC(=O)c2ccco2)c1`?
KCNK9 block: inactive; Kir21 inh: -0.5; KCNK3 block: inactive; KCNQ1 pot: inactive; KCNQ1 inh: inactive; hERG rescue: -11

What do the screens show for `c1ccc2sc(SCSc3nc4ccccc4s3)nc2c1`?
KCNK9 block: -13*; Kir21 inh: 2; KCNK3 block: inactive; KCNQ1 pot: inactive; KCNQ1 inh: inactive; hERG rescue: -9; KCNK9 block conf: 72%*; Kir2-1 spec: inactive; HEK293 Tl ctr: 38%*

Results for CCCCCCCc1c(C#N)c(N)[nH]c(=S)c1C#N ?
KCNK9 block: inactive; Kir21 inh: 0.1; KCNK3 block: inactive; KCNQ1 pot: inactive; KCNQ1 inh: 7*; hERG rescue: -19; KCNK9 block conf: inactive; Kir2-1 spec: inactive; HEK293 Tl ctr: inactive

How did COC(=O)COc1cc(OCC(=O)OC)c2c(-c3ccccc3)cc(=O)oc2c1 do in these assays?
KCNK9 block: inactive; Kir21 inh: -1.3; KCNK3 block: inactive; KCNQ1 pot: inactive; KCNQ1 inh: inactive; hERG rescue: -9

Results for CCOC(=O)c1c(NC(=O)CSc2nc3ccccc3s2)sc(C)c1C ?
KCNK9 block: inactive; Kir21 inh: 1.6; KCNK3 block: inactive; KCNQ1 pot: inactive; KCNQ1 inh: inactive; hERG rescue: -11; KCNK9 block conf: inactive; Kir2-1 spec: inactive; HEK293 Tl ctr: inactive

Results for CCOc1ccc(/C=C2\SC(=S)N(CCC(=O)Nc3cccc(C(=O)O)c3)C2=O)cc1 ?
KCNK9 block: inactive; Kir21 inh: 0.83; KCNK3 block: inactive; KCNQ1 pot: inactive; KCNQ1 inh: inactive; hERG rescue: -10; KCNK9 block conf: inactive; Kir2-1 spec: inactive; HEK293 Tl ctr: inactive

Results for Cc1cc(C)c2c(=O)n(CC(=O)NCCCN3CCOCC3)sc2n1 ?
KCNK9 block: inactive; Kir21 inh: 0.98; KCNK3 block: inactive; KCNQ1 pot: inactive; KCNQ1 inh: inactive; hERG rescue: -5
